# Only some compounds are listed: those with a hit (about 1.3% of all), similar ones and a draw of the others.
# LYPLA2 counter: LYPLA2 (human) inhibition in PME1 counter-screen; 320,000 compounds, 0.38% hits; recombinant LYPLA2, FP-Rh probe fluorescence polarization; AID 2177; inhibition, % at 5.9 µM;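 active = inhibition above the screen-wide mean plus 3 SD, limit set per campaign, cut at about 26% in these data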;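 note: 0% = LYPLA2 with DMSO and 100% = wells lacking LYPLA2 enzyme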
# PME-1 inh: PME-1 (human) inhibition; inhibition, % at 5.9 µM; recombinant PME-1, FP-Rh probe fluorescence polarization; AID 2130; 320,000 compounds, 0.53% hits;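 active = inhibition above the campaign mean of all compounds plus 3 SD, cut at about 26% in these data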;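 note: competitive labeling of PME-1 active site by serine hydrolase directed probe; 0% = PME-1 with DMSO and 100% = wells lacking PME-1 enzyme; inhibitors block probe labeling so polarization falls and inhibition rises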
# PAD4 FP inh: PAD4 (human) enzyme inhibition; inhibition, % at 6.36 µM; 330,000 compounds, 0.41% hits; Q9UM07; recombinant PAD4, RCA probe fluorescence polarization;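 active = percent inhibition above a cutoff equal to the mean of all tested compounds plus 3 SD, cut at about 15% in these data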;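 note: 0% = PAD4 with RCA probe and DMSO and 100% = probe without PAD4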
# Fam108B inh: blocks mouse Fam108B hydrolase in RBBP9 counter-screen; recombinant Fam108B, FP-Rh probe fluorescence polarization; inhibition, % at 9.51 µM; 300,000 compounds, 0.33% hits; AID 1947;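 active = inhibition above the screen mean inhibition plus 3 SD, computed separately per campaign, cut at about 18% in these data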;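 note: inhibitors lower polarization as less probe binds the enzyme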
# RBBP9 inhibitor: inhibitors of human serine hydrolase RBBP9 | O75884 | recombinant RBBP9, FP-Rh probe fluorescence polarization | inhibition, % at 7.94 µM | 220,000 compounds, 0.2% hits | AID 1515;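 active = inhibition above the campaign mean of all tested compounds plus 3 SD, cut at about 14% in these data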;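 note: plate controls were DMSO wells with RBBP9 for no effect and wells lacking RBBP9 protein for full effect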
# Target sequence (O75884 whole entry, looked up): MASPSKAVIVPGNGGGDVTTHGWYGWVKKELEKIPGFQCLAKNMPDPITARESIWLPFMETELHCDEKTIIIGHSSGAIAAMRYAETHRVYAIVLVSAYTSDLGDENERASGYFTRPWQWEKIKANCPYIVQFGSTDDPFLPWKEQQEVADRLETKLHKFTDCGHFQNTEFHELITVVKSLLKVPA
#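 Controls: DMSO-treated enzyme wells and wells lacking RBBP9 | Material: RBBP9 protein | Technique: Fluorescence polarization | Replication: Single well per compound, no replicates | Buffer or medium: Tris-NaCl-Pluronic buffer, pH 8.0 | Timing: 30 min compound preincubation, 45 min probe labeling, 25 °C | Read-out basis: Percent inhibition from mP, scaled between DMSO and no-protein wells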
# LYPLA1 counter: LYPLA1 (human) inhibition in PME1 counter-screen. O75608. recombinant LYPLA1, FP-Rh probe fluorescence polarization. inhibition, % at 5.9 µM. 320,000 compounds, 0.16% hits;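 active = inhibition above the mean of all tested compounds plus 3 SD, set per campaign, cut at about 14% in these data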;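 note: inhibitors block serine hydrolase probe labeling of LYPLA1 so polarization falls; 0% = enzyme with DMSO and 100% = wells lacking LYPLA1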
# Target sequence (O75608 whole entry, looked up): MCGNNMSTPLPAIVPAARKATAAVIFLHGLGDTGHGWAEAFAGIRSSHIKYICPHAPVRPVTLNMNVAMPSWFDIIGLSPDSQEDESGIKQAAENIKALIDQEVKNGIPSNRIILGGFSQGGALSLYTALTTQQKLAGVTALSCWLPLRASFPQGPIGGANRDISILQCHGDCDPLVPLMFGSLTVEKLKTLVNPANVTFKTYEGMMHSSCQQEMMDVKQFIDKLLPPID
# An asterisk follows results filed as active; nt = not tested or not shown.
SMILES,LYPLA2 counter,PME-1 inh,PAD4 FP inh,Fam108B inh,RBBP9 inhibitor,LYPLA1 counter
CC(C)(C)c1ccc(C(=O)O)c(C(=O)c2ccccc2)c1,3,5,0,-1,7,0
NS(=O)(=O)c1ccc(Nc2nc(-c3ccc(O)cc3)cs2)cc1,3,9,0,14,-1,-3
COC(=O)c1ccc(Cn2nnc3c(=O)[nH]c(C4CCN(S(=O)(=O)c5ccc(F)cc5)CC4)nc32)cc1,19,36*,-8,-4,nt,2
COc1cccc(-c2nc(NC(C)C)c3ccccc3n2)c1O,6,26*,-1,11,9,-5
Cc1ccc2[nH]c3c(N4CCc5ccccc5C4)ncnc3c2c1,-11,30*,0,14,-4,-12
O=C(OCn1ncc(Br)c(Br)c1=O)c1ccc(F)cc1,-9,-4,26*,-11,0,-3
CN(C)C(=O)c1ccc(-c2nnc(NCc3ccccc3)c3ccccc23)cc1,8,37*,2,-1,-2,4
CCOc1cc(C2NN=C(c3ccc(C)cc3)S2)ccc1O (configuration not stated),6,8,-7,25*,-5,-2
CC(=O)Nc1ccc(NC(=O)c2nc(-c3ccccc3)oc2C)cc1,-7,-5,-18,-2,-4,-5
CC(C)(C)c1nnc2sc(SCC(=O)N3CCCc4ccccc43)nn2c1=O,6,-4,8,4,-9,3
CCOC(=O)C1CCN(CC(=O)Nc2ccc(S(=O)(=O)N3CCC(C)CC3)cc2)CC1,3,-1,-2,-1,nt,4
CCn1cc(CN2CCCC(C(=O)Nc3ccc(-c4cscn4)cc3)C2)c(C)n1 (configuration not stated),11,-3,4,-3,nt,3
CC1(C)CC(=O)C(C=Nc2ccc(O)cc2)=C(O)C1,4,5,0,0,-4,-3
COc1ccc2c(c1)[C@H]1[C@H](CO2)[C@H](c2ccccc2)[C@]2(C)C(=O)N[C@H](C)C(=O)N12,-6,-3,4,nt,nt,1
O=C(Nc1nc(-c2ccco2)c(-c2ccco2)s1)c1c(F)cccc1Cl,-21,-2,-12,nt,nt,-17
O=C(O)c1ccccc1C(=O)NCc1c(Cl)cccc1Sc1ccc(Cl)cc1,16,1,-2,-1,nt,3
Cc1[nH]c2ccccc2c1/C=N/NC(=O)c1cc(-c2ccncc2)nc2ccccc12,-1,26*,7,16,nt,-12
CC(C)N1CC=C2C(C#N)=C(N)C(C#N)(C#N)[C@H](c3ccoc3)[C@H]2C1,4,15,49*,5,-2,5
Cc1ccc(-c2c(C(=O)N/N=C/c3c[nH]c4ccccc34)nnn2-c2nonc2N)cc1,7,27*,2,8,nt,-8
FC(F)(F)c1cccc(NC(=S)NNC(=S)Nc2cccc(C(F)(F)F)c2)c1,-21,33*,1,13,-9,-21
O=[N+]([O-])c1ccccc1N/N=C/c1c[nH]c2ccccc12,5,50*,5,6,-1,-3
COc1ccc(NC(=O)Nc2ccon2)cc1OC,3,3,-7,-2,nt,0
O=C(CSc1ccc(Cl)cc1)NC1=NN(c2ccccc2)C(=O)C1,-1,8,15*,5,nt,-4
CN(C(=O)c1ccc(NC(=O)Cc2ccc(NC(=O)C3CCN(C(=O)C4CC4)CC3)cc2)cc1)C1CC1,5,1,-3,nt,nt,4
O=[N+]([O-])c1ccc(C2Nc3cccc4cccc(c34)N2)cc1,-9,29*,2,13,-3,-6
SMILES,LYPLA2 counter,PME-1 inh,PAD4 FP inh,Fam108B inh,RBBP9 inhibitor,LYPLA1 counter
Cc1nc2scc(-c3ccccc3)c2c(=O)n1N,-2,-6,-6,-3,-1,2
O=C(N/N=C/c1cccs1)c1cc(-c2ccc(Cl)s2)[nH]n1,-21,-38,-7,-17,nt,-12
CC(Oc1ccccc1)C(=O)Nc1nnc(S(=O)(=O)N(C)c2ccccc2)s1 (configuration not stated),4,-7,-8,-3,nt,-2
COC(=O)CCCC1=CC2=CC(=O)C(C)(OC(=O)c3cnc4ccccc4n3)C(=O)C2=CO1 (configuration not stated),24,25,32*,13,nt,20*
CCN(CC)c1ccc(-c2nn3c(-c4ccccc4OC)nnc3s2)cc1,11,28*,-3,5,-11,7
O=[N+]([O-])c1ccc(N=Nc2c(Cl)cc(O)cc2Cl)cc1,24,24,16*,17,-2,9
C=CCSC1=N/C(=C\c2cc(OCC)c(OC(C)=O)c([N+](=O)[O-])c2)C(=O)S1,6,64*,0,12,2,9
O=C(CCNS(=O)(=O)c1cccc2nonc12)N1CCN(c2cccc(Cl)c2)CC1,48*,3,-4,4,-5,3
CCC(=O)N/C(=N/c1nc(C)cc(C)n1)Nc1ccccc1,-2,-5,2,-1,-2,0
CCOc1ccc(NC(=S)NNc2ccnc3cc(Cl)ccc23)cc1,-1,38*,2,5,1,-6
Cc1ccccc1CCN(C(=O)Cn1nnc2ccccc21)C(C(=O)NCC1CCCO1)c1nc2ccccc2n1C (configuration not stated),-4,-6,0,2,-2,-5
O=C(CCNS(=O)(=O)c1ccc(Cl)cc1)Nc1ccncc1,0,6,-4,5,nt,0
CCn1c2ccccc2c2cc(/C=N/NC(=O)c3ccc(O)cc3)ccc21,-39,-10,-3,-9,-14,-26
CCCc1cc(C(=O)Nc2cc(OC)ccc2OC)cs1,-8,2,-1,-1,nt,-5
CC(C)(C)c1ccc(OCc2ccc(C(=O)N/N=C/c3ccc(O)c(O)c3)cc2)cc1,0,17,-1,27*,-8,-11
Cc1nonc1OCCNc1ccc([N+](=O)[O-])cc1[N+](=O)[O-],2,-2,2,2,-2,-2
Nc1ccccc1Nc1nc2ccccc2[nH]1,5,2,-7,3,nt,2
CCOc1ncccc1C(=O)N1CCN(c2cc(Cl)ccc2C)CC1,28*,-1,-2,2,-10,-1
Cc1ccccc1Cn1cc(NC(=O)CCCn2nc([N+](=O)[O-])cc2C)cn1,4,6,3,3,2,1
O=C(NCCc1ccccc1)C(=O)NCC1CCNCC1,6,4,0,4,-2,0
Cn1c2ccccc2c2cc(/C=N/NC(=O)c3ccc(O)cc3O)ccc21,-18,47*,-5,15,nt,-14
COc1cc2c(cc1OC)C(c1cc(Br)ccc1F)N(C(=O)CCl)CC2 (configuration not stated),5,31*,0,-5,nt,-3
CC(C)(C)OC(=O)NCCCCC1=CC2=CC(=O)C(C)(OC(=O)c3cnc4ccccc4n3)C(=O)C2=CO1 (configuration not stated),20,18,11,12,nt,17*
